Only some compounds are listed: those with a hit (about 2.6% of all), similar ones and a draw of the others.
Platelet DG rel – modulates dense granule release in human platelets. 300,000 compounds, 0.22% hits. human platelet-rich plasma, SFLLRN dense granule ATP release, luminescence. inhibition, %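 (compounds screened at 7.5 µM in platelet-rich plasma)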;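 active means mean replicate score, as percent of positive control, at or above 50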
SENP7 inh – inhibitors of human SENP7 protease. Q9BQF6. recombinant SENP7, Z-RLRGG-aminoluciferin luminescence, 40 min. inhibition, % at 5 µM. 330,000 compounds, 1.5% hits. AID 434973;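 active means inhibition above about 50% at the single test dose, limit read from the data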;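 further: plate controls were DMSO with enzyme for no effect and no enzyme buffer wells for full effect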
SENP1 inh – blocks the human SENP1 SUMO protease catalytic domain | Q9P0U3 | recombinant SENP1 catalytic domain, CyPet-SUMO1-YPet FRET cleavage | inhibition, % at 10 µM | 360,000 compounds, 0.21% hits | AID 624204;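 active means inhibition at least 30% at 10 µM, raw YFP signal under a set limit, fluorescence ratio 0.5 to 1.5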;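 further: 0% = enzyme with DMSO and 100% = no enzyme wells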
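material = recombinant human SENP1 catalytic domain, His6-tagged | quantity = 20 pM enzyme | reagent = 25 nM SUMO1 FRET substrate | compound dosing = 10 µM single point, 0.5% DMSO | timing = 50 min enzyme reaction, room temperature, light-protected | detection = FRET, CFP and YFP emission | control set = no-enzyme low, enzyme-DMSO high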
SENP8 block-1 – inhibitors of human SENP8 protease | 330,000 compounds, 1.2% hits | inhibition, % at 10 µM | AID 2540 | Q96LD8 | purified SENP8, Z-RLRGG-aminoluciferin cleavage, luminescence; in the data active means inhibition above about 50%
Target sequence (Q96LD8 whole entry, looked up): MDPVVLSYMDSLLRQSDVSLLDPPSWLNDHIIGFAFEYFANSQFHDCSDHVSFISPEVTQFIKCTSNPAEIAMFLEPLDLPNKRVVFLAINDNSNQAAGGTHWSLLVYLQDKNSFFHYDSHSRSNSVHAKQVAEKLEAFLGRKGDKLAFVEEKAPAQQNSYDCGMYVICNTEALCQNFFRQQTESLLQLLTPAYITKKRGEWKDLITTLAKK
SENP8 block-2 – blocks human SENP8 cleavage of Nedd8 substrate; 360,000 compounds, 0.64% hits; inhibition, % at 20 µM; Q96LD8; recombinant SENP8, Nedd8 substrate fluorescence; in the data active means inhibition mostly above about 40%, no sharp cut-off; inactive means mostly below about 27%
SENP6 inh – SENP6 protease inhibition; Q9GZR1; Recombinant SENP6 catalytic domain, aminoluciferin luminescence; 330,000 compounds, 1.8% hits; inhibition, % at 10 µM; AID 2599;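 active means inhibition above about 50% at the single tested dose, limit read from the data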;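 further: plate controls were DMSO wells with enzyme for no effect and DMSO wells lacking enzyme for full effect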
SENP8 conf – confirmation of human SENP8 protease inhibitors; shares compounds with SENP7 inh; Recombinant SENP8, Z-RLRGG-aminoluciferin luminescence, 60 min; inhibition, % at 12.5 µM; 6,200 compounds, 40% hits; AID 488912;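 active means mean inhibition across replicates above about 50%, limit read from the data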
SENP6 conf – human SENP6 inhibition, confirmed | shares compounds with SENP7 inh | inhibition, % at 12.5 µM | 6,200 compounds, 58% hits | recombinant SENP6, Z-RLRGG-aminoluciferin luminescence
SENP7 confirm – confirmation of human SENP7 protease inhibitors; shares compounds with SENP7 inh; recombinant SENP7, Z-RLRGG-aminoluciferin luminescence, 40 min; inhibition, % at 12.5 µM; 6,200 compounds, 69% hits; AID 488917
Casp3 select – caspase-3 inhibition (SENP selectivity assay); shares compounds with SENP7 inh; purified caspase-3, Z-DEVD-aminoluciferin luminescence, 60 min; inhibition, % at 12.5 µM; 6,200 compounds, 60% hits; AID 488918;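 active means mean inhibition above about 50%, limit read from the data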;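 further: plate controls were enzyme with DMSO for no effect and wells without caspase-3 for full effect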
Target sequence (P42574 28-227 limits assumed): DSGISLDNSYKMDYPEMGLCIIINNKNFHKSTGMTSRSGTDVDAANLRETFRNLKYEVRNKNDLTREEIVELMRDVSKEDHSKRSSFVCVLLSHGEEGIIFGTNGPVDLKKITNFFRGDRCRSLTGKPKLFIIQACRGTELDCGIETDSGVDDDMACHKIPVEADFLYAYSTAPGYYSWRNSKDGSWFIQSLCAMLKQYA
SENP luc ctr – luminescence interference (SENP counter-screen); shares compounds with SENP7 inh; Pre-incubated SENP8/Z-RLRGG-aminoluciferin, luciferase luminescence interference; inhibition, % at 12.5 µM; 6,200 compounds, 39% hits;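 active means mean inhibition above about 50% when retested at one dose, limit read from the data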;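 further: plate controls were DMSO wells with completed reaction for no effect and substrate without enzyme for full effect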
* hit, by the source's call; i = inactive; . = no result given.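 How the source made its calls, unless noted: active means mean inhibition above about 50% in the one-dose retest (limit read from the data); inactive means the rest.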

SMILES	Platelet DG rel	SENP7 inh	SENP1 inh	SENP8 block-1	SENP8 block-2	SENP6 inh	SENP8 conf	SENP6 conf	SENP7 confirm	Casp3 select	SENP luc ctr
COc1cc(-c2oc3cc(O)cc(O)c3c(=O)c2O[C@@H]2O[C@H](COC3O[C@@H](C)[C@H](O)[C@@H](O)[C@H]3O)[C@@H](O)[C@H](O)[C@H]2O)ccc1O (stereo partly drawn)	.	-17	8	-10	11	-17	.	.	.	.	.
O=C(/C=C/Nc1ccccc1F)c1cccs1	48	100*	-37	96*	-79	96*	97*	100*	103*	98*	97*
CCn1c(C)nc2cc(-c3nc4n(n3)Cc3ccccc3-4)ccc21	97*	100*	-3	96*	-6	96*	99*	100*	103*	99*	86*
Cc1ccc(CNc2nc(NCc3ccccc3)nc3ccsc23)c(C)c1	.	.	-1	.	-30	.	.	.	.	.	.
COC(=O)C(CCC(=O)CN1C(=O)c2ccccc2C1=O)N1C(=O)c2ccccc2C1=O (stereo not drawn)	.	.	1	.	8	.	.	.	.	.	.
CCN(CC)S(=O)(=O)c1ccc(N=Nc2c(C)[nH]n(C(N)=S)c2=O)cc1	16	18	3	17	36	54*	41	37	72*	56*	18
O=C1C(=O)N(Cc2ccccc2)C(=O)N1CCN1C(=O)c2ccccc2C1=O	8	-9	-2	-11	9	-39	.	.	.	.	.
COc1ccccc1NC(=S)Nc1cccc2cnccc12	-7	81*	-21	1	-122	91*	-11	10	-4	4	1
O=C(O)c1cc(N=Nc2c(O)[nH]c3ccc([N+](=O)[O-])cc23)ccc1Cl	-1	49	15	65*	30	54*	44	25	21	28	38
CC(=O)Oc1ccccc1C(=O)C=Cc1cccc([N+](=O)[O-])c1	.	.	3	.	2	.	.	.	.	.	.
CC(=O)Nc1ccc2c(c1)OCCO2	-4	0	2	2	22	10	.	.	.	.	.
COc1ccc(-n2sc3ccc(F)cc3c2=O)cc1	.	79*	0	91*	21	91*	96*	95*	102*	96*	92*
CCC(=O)Nc1ccc(-c2nnc(-c3ccccc3)o2)cc1	1	75*	1	38	i	72*	20	17	10	40	4
Brc1ccc(-c2nnc(-c3ccccc3Br)o2)cc1	0	74*	1	70*	3	64*	18	18	25	28	15
COC(=O)COc1cccc(NC(=O)c2cc(OC)cc(OC)c2)c1	-6	35	0	11	1	26	.	.	.	.	.
Cc1occc1C(=O)Nc1ccccc1C(=O)O	10	-9	0	-14	2	0	.	.	.	.	.
COc1ccc(C(=O)Nc2ccc3ccccc3c2)cc1	39	96*	2	86*	6	88*	5	84*	100*	80*	32
COc1ccc(N2CCN(C(=O)[C@@H]3CCCN3C3=NS(=O)(=O)c4ccccc43)CC2)cc1	.	-6	2	-9	17	-25	.	.	.	.	.
COc1ccc(/C=C2\SC(=S)N(CCCC(=O)N3CCN(C)CC3)C2=O)cc1	-3	28	-22	39	13	70*	57*	53*	76*	54*	52*
CCOc1ccc(C(=O)Nc2cc(C)ccn2)cc1	76*	96*	0	91*	10	91*	-12	90*	100*	96*	91*
COc1cccc(C(=O)Nc2cccc(OCC(=O)O)c2)c1	16	58*	0	19	5	46	53*	49	81*	84*	56*
N#Cc1c(C(F)(F)F)cc(-c2ccc(F)cc2)[nH]c1=O	-2	-8	-84	8	-392	24	.	.	.	.	.
Cc1ccc(C)c(-n2sc3ccc(F)cc3c2=O)c1	.	6	1	-1	17	-12	.	.	.	.	.
Cc1ccccc1C(=O)O/N=C(\N)c1ccccc1	60*	100*	2	93*	13	95*	97*	98*	102*	98*	96*
Cc1ccc(NC(=O)C(=O)c2c[nH]c3ccccc23)cc1	-6	70*	2	47	16	66*	52*	49	87*	45	11
SMILES	Platelet DG rel	SENP7 inh	SENP1 inh	SENP8 block-1	SENP8 block-2	SENP6 inh	SENP8 conf	SENP6 conf	SENP7 confirm	Casp3 select	SENP luc ctr
O=C(COC(=O)c1ccc(Br)o1)Nc1ncc([N+](=O)[O-])s1	.	28	-18	65*	18	74*	69*	66*	86*	78*	73*
Nc1nn(-c2cccc(F)n2)cc1-c1ccc(Cl)cc1	10	88*	1	52*	-3	62*	16	21	48	32	8
C/C(=N\NC(=O)c1ccc2c(c1)OCCO2)c1ccccc1	71*	96*	1	86*	16	89*	2	87*	99*	94*	82*
Cc1ccnc2nc(C(=O)Nc3ccc4c(c3)OCO4)nn12	21	-2	0	57*	23	67*	36	63*	53*	90*	30
CCn1c(C)cc(C(=O)COC(=O)c2cccnc2SC)c1C	.	49	0	46	14	-16	.	.	.	.	.
C[C@@H](NC(=O)[C@@H]1CCCN1C(=O)[C@@H]1CCCN1C(=O)c1ccccc1)c1ccccc1	.	.	2	.	15	.	.	.	.	.	.
CNC(=S)n1cnc(N)n1	4	-6	3	-4	15	-4	.	.	.	.	.
CCc1ccc(O)c(-c2cc(C(=O)Nc3cccnc3)[nH]n2)c1	2	-4	3	-7	25	-10	.	.	.	.	.
COc1ccc(CCNC(=O)C2CC=CCC2C(=O)O)cc1 (stereo not drawn)	6	-4	-2	3	4	-5	.	.	.	.	.
O=C(/C=C/Nc1ccc(F)c(Cl)c1)c1ccco1	5	27	-47	45	-378	70*	67*	66*	88*	56*	14
O=C(Nc1sc2c(c1C(=O)O)CCC2)c1ccccc1Cl	-9	-1	3	-13	-29	17	.	.	.	.	.
O=C(N/N=C\c1ccc2c(c1)OCO2)c1ccco1	21	72*	-1	64*	-41	69*	68*	67*	91*	90*	68*

Bioassay records from PubChem.
